Published values collected from several papers.
Target: Serine/threonine-protein kinase MAK (MAK, Homo sapiens, UniProt P20794)
Residues used in one study (P20794 1-623): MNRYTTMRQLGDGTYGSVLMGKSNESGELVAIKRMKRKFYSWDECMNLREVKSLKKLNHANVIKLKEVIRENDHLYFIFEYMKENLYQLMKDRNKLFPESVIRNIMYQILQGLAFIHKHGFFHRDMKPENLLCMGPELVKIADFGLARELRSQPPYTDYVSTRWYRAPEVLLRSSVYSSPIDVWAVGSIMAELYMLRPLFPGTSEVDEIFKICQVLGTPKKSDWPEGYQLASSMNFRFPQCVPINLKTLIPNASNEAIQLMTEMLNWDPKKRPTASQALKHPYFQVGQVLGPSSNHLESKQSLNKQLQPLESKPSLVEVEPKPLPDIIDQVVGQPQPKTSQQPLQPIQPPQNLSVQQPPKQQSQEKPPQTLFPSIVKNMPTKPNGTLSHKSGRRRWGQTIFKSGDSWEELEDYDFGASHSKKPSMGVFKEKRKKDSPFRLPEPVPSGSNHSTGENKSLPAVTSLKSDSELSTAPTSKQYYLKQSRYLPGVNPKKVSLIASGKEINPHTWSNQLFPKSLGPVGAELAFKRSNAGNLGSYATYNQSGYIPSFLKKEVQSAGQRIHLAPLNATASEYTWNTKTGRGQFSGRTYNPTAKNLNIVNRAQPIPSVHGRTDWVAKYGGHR

SMILES | assay | conditions | measurement | value
NS(=O)(=O)c1cc(NC(=O)C2(c3ccccc3Cl)CC2)ccc1Oc1cccc(Cl)c1 | binding, competition with immobilised ligand | 1 µM | remaining binding | 89%
CN1CC(Oc2cnc(C#N)cc2-c2ccn3nc(NC(=O)C4CC4)cc3c2)C1 | enzyme activity, inhibitor | 1 µM | inhibition | 3%
Cc1ccc(C(=O)NCc2ccsc2)cc1C#Cc1cn(C(C)C)c2ncnc(N)c12 | enzyme activity, inhibitor | 1 µM | activity vs control | 120%
Nc1ncnc2occ(-c3ccc(NC(=O)Nc4cc(C(F)(F)F)ccc4F)cc3)c12 | cell-free assay | 20 µM | remaining signal | 7.9%
Cc1sc(C(=O)NC2COC2)cc1-n1cc(NC(=O)Nc2c(F)cccc2Cl)cn1 | enzyme activity, inhibitor | 10 µM | remaining activity | 120%
Cc1ccc(C(=O)Nc2ccc(CN3CCN(C)CC3)c(C(F)(F)F)c2)cc1C#Cc1cnc2cccnn12 | enzyme activity | 23.5 nM | remaining activity | 93%
CC(C)CC(=O)N1CCc2nc(-c3ccc(Br)cc3)nc(N(C)Cc3ccccc3)c2C1 | cell-free assay, competition with immobilised ligand | 0.1 µM | remaining binding | 99%
O=C(Nc1cnn(-c2csc(C(=O)NC3COC3)c2)c1)Nc1c(F)cccc1Cl | enzyme activity, inhibitor | 5 µM | remaining activity | 97.6%
